From PMC8550878 (Journal of medicinal chemistry, 2021)
Non-standard residues stand in square brackets, D forms with d. Residues, ends and D or L forms follow the SMILES beside them. No end group written: not given here. *: point of attachment. Benzoyl(2-OMe,5-SO2F) = COc1ccc(S(=O)(=O)F)cc1C(=O)*; Biotin = O=C1N[C@H]2[C@H](CS[C@H]2CCCCC(=O)*)N1; X1 = Cc1ccc(S(=O)(=O)F)cc1C(=O)*; hSer = N[C@@H](CCO)C(=O)O; Nle = CCCC[C@H](N)C(=O)O; Abu = CC[C@H](N)C(=O)O; Dap = NC[C@H](N)C(=O)O; Ahx = NCCCCCC(=O)O

How the values were obtained:
hBfl-1 = molecular target: T1, hBfl-1 (Homo sapiens, UniProt Q16548); experiment: DELFIA displacement assay, hBfl-1; type: binding
T1 sequence (Q16548 1-149): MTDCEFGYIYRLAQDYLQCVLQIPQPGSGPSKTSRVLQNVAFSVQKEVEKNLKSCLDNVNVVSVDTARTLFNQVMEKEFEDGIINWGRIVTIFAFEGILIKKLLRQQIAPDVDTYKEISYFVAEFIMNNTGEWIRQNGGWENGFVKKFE

Solubility = type: physicochemical; settings: qualitative, relative to peptides 10 and 11
hMcl-1 [1] = molecular target: T2, hMcl-1 (Homo sapiens, UniProt Q07820); experiment: DELFIA displacement assay, hMcl-1; type: binding
T2 sequence (Q07820 172-323): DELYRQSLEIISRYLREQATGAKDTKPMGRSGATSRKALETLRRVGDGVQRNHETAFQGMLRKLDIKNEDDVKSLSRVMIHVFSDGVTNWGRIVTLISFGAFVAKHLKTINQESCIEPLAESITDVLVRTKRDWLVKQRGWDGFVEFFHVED

hMcl-1 construct = experiment: In vitro denaturation thermal shift; type: binding, human; settings: hMcl-1 construct used for biochemical and crystallization studies (Figure S4)
hMcl-1 [2] = molecular target: T2, hMcl-1; experiment: Mass spectrometry of covalent adduct; type: binding; settings: protein alone 18,763 Da (Figure S1)
Mcl-1 in A549 cells = experiment: Mcl-1 protein levels in A549 cells by immunoblotting; type: cell-based, human; settings: 50 or 100 μM compound, 2 h, western blot relative to β-tubulin
Summary of the method: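 A549 cells grown in Ham's F-12 with GlutaMAX, 10% FBS, 1% PenStrep and 0.5 μg/mL puromycin. Cells were exposed to DMSO or test compound (50 or 100 μM) for 2 h, with or without 30 min pre-treatment with 1 μM carfilzomib. Lysates were run on SDS-PAGE, transferred to PVDF, blocked in 5% milk/TBS-T, probed overnight at 4 °C for Mcl-1 and β-tubulin, then HRP secondary and ECL detection.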

[3] = tested on: Mcl-1 in A549 cell lysates; experiment: Covalent adduct in spiked A549 cell lysates by immunoblotting; type: binding, human; settings: A549 cell lysates spiked with 100 μM compound for 1 h at 37 °C, western blot
Summary of the method: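 A549 cells grown in Ham's F-12 with GlutaMAX, 10% FBS, PenStrep and 0.5 μg/mL puromycin. Harvested cells were lysed for 20 min on ice in Tris pH 7.4 buffer with Triton X-100, deoxycholate, SDS, IGEPAL, EDTA, protease and phosphatase inhibitors. Cleared, protein-quantified supernatant was incubated with DMSO or 100 μM test compound for 1 h at 37 °C. Then SDS-PAGE, PVDF transfer, milk block, anti-Mcl-1 and β-tubulin overnight at 4 °C, HRP secondary, ECL.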

[4] = molecular target: T3, hMcl-1 (residues 172–323) with N-terminal His tag (human, UniProt Q07820 172-323); experiment: DELFIA displacement assay
T3 sequence (Q07820 172-323): as above

[5] = molecular target: T4, hBfl-1 (residues 1–149) with N-terminal His tag (human, UniProt Q16548 1-149); experiment: DELFIA displacement assay
T4 sequence (looked up): T1 sequence (Q16548 1-149)

[6] = molecular target: T3, hMcl-1 (residues 172–323) with …; experiment: DELFIA displacement assay; remark: listed apart in the source

Ac-AIAEQLRRIGDRF-NH2 [Compound 12]
IC50 (hBfl-1): > 10000 nM | solubility (Solubility): increased solubility

AIAQVLRRIGDAF-NH2 [Compound 7]
IC50 (hMcl-1 [1]): ~1800 nM

CC[C@H](C)[C@H](NC(=O)[C@H](CCCNC(=N)N)NC(=O)[C@H](CCCNC(=N)N)NC(=O)[C@H](CC(C)C)NC(=O)[C@H](CCC(N)=O)NC(=O)[C@H](CCC(=O)O)NC(=O)[C@H](C)NC(=O)[C@@H](NC(=O)[C@H](CNC(=O)c1cc(S(=O)(=O)F)ccc1C)NC(C)=O)[C@@H](C)CC)C(=O)NCC(=O)N[C@@H](CC(=O)O)C(=O)N[C@@H](CCCNC(=N)N)C(=O)N[C@@H](Cc1ccccc1)C(N)=O [Compound 15] (Ac-[Dap](X1)IAEQLRRIGDRF-NH2)
denaturation thermal shift (hMcl-1 construct): 23 °C | MW of hMcl-1 after incubation with compound (hMcl-1 [2]): 20,544 Da

CC[C@H](C)[C@H](NC(=O)[C@H](CCCNC(=N)N)NC(=O)[C@H](CCCNC(=N)N)NC(=O)[C@H](CC(C)C)NC(=O)[C@H](CCC(N)=O)NC(=O)[C@H](CCC(=O)O)NC(=O)[C@H](C)NC(=O)[C@@H](NC(=O)[C@H](CNC(=O)c1cc(S(=O)(=O)F)ccc1OC)NC(C)=O)[C@@H](C)CC)C(=O)NCC(=O)N[C@@H](CC(=O)O)C(=O)N[C@@H](CCCNC(=N)N)C(=O)N[C@@H](Cc1ccccc1)C(N)=O [Compound 16] (Ac-[Dap](Benzoyl(2-OMe,5-SO2F))IAEQLRRIGDRF-NH2)
Mcl-1 protein levels (Mcl-1 in A549 cells): decrease in Mcl-1 protein levels | covalent adduct with Mcl-1 by band shift in cell lysates [3]: Covalent adduct was detected

AIAQLLRRIGDAF-NH2 [Compound 8]
IC50 (hMcl-1 [1]): ~1800 nM

H-AIAQALRRIGDAY-NH2 [peptide 2]
IC50 [4]: > 3600 nM

H-AIAQALRRIGDAL-NH2 [peptide 4]
IC50 [4]: 1200 nM

Ac-AIAEQLRRIGDRF-NH2 [peptide 12]
IC50 [4]: 570 nM

H-AIAQALRRIGDAR-NH2 [peptide 3]
IC50 [4]: > 10000 nM

Ac-AIAEALRRIGDAF-NH2 [peptide 10]
IC50 [4]: 261 nM

H-AIAEQLRRIGDAF-NH2 [peptide 11]
IC50 [4]: 313 nM

B1: peptide 9 (peptide)
chain: H-AIAQ[hSer]LRRIGDAF-NH2
SMILES: CC[C@H](C)[C@H](NC(=O)[C@H](C)N)C(=O)N[C@@H](C)C(=O)N[C@@H](CCC(N)=O)C(=O)N[C@@H](CCO)C(=O)N[C@@H](CC(C)C)C(=O)N[C@@H](CCCNC(=N)N)C(=O)N[C@@H](CCCNC(=N)N)C(=O)N[C@H](C(=O)NCC(=O)N[C@@H](CC(=O)O)C(=O)N[C@@H](C)C(=O)N[C@@H](Cc1ccccc1)C(N)=O)[C@@H](C)CC
IC50 [4]: ~3000 nM

B2: peptide 6 (peptide)
chain: H-AIAQ[Abu]LRRIGDAF-NH2
SMILES: CC[C@H](NC(=O)[C@H](CCC(N)=O)NC(=O)[C@H](C)NC(=O)[C@@H](NC(=O)[C@H](C)N)[C@@H](C)CC)C(=O)N[C@@H](CC(C)C)C(=O)N[C@@H](CCCNC(=N)N)C(=O)N[C@@H](CCCNC(=N)N)C(=O)N[C@H](C(=O)NCC(=O)N[C@@H](CC(=O)O)C(=O)N[C@@H](C)C(=O)N[C@@H](Cc1ccccc1)C(N)=O)[C@@H](C)CC
IC50 [4]: ~1300 nM

B3: biotinylated-BH3 peptide (biotin-AHA-EDIIRNIARHLAQVGDSMDR-NH2) (peptide)
peptide: {Biotin-Ahx}-EDIIRNIARHLAQVGDSMDR-NH2
SMILES: CC[C@H](C)[C@H](NC(=O)[C@H](CC(N)=O)NC(=O)[C@H](CCCNC(=N)N)NC(=O)[C@@H](NC(=O)[C@@H](NC(=O)[C@H](CC(=O)O)NC(=O)[C@H](CCC(=O)O)NC(=O)CCCCCNC(=O)CCCC[C@@H]1SC[C@@H]2NC(=O)N[C@@H]21)[C@@H](C)CC)[C@@H](C)CC)C(=O)N[C@@H](C)C(=O)N[C@@H](CCCNC(=N)N)C(=O)N[C@@H](Cc1c[nH]cn1)C(=O)N[C@@H](CC(C)C)C(=O)N[C@@H](C)C(=O)N[C@@H](CCC(N)=O)C(=O)N[C@H](C(=O)NCC(=O)N[C@@H](CC(=O)O)C(=O)N[C@@H](CO)C(=O)N[C@@H](CCSC)C(=O)N[C@@H](CC(=O)O)C(=O)N[C@@H](CCCNC(=N)N)C(N)=O)C(C)C
binding result [5]: binds | binding result [6]: binds

B4: peptide 5 (peptide)
chain: H-AIAQALRRIGDA[Nle]-NH2
SMILES: CCCC[C@H](NC(=O)[C@H](C)NC(=O)[C@H](CC(=O)O)NC(=O)CNC(=O)[C@@H](NC(=O)[C@H](CCCNC(=N)N)NC(=O)[C@H](CCCNC(=N)N)NC(=O)[C@H](CC(C)C)NC(=O)[C@H](C)NC(=O)[C@H](CCC(N)=O)NC(=O)[C@H](C)NC(=O)[C@@H](NC(=O)[C@H](C)N)[C@@H](C)CC)[C@@H](C)CC)C(N)=O
IC50 [4]: ~1600 nM
